Measured values collected from several papers.
Protocols differ between the studies behind these lines.
Target: Tyrosine-protein kinase ITK/TSK (ITK, Homo sapiens, UniProt Q08881)
One construct used (Q08881 1-620): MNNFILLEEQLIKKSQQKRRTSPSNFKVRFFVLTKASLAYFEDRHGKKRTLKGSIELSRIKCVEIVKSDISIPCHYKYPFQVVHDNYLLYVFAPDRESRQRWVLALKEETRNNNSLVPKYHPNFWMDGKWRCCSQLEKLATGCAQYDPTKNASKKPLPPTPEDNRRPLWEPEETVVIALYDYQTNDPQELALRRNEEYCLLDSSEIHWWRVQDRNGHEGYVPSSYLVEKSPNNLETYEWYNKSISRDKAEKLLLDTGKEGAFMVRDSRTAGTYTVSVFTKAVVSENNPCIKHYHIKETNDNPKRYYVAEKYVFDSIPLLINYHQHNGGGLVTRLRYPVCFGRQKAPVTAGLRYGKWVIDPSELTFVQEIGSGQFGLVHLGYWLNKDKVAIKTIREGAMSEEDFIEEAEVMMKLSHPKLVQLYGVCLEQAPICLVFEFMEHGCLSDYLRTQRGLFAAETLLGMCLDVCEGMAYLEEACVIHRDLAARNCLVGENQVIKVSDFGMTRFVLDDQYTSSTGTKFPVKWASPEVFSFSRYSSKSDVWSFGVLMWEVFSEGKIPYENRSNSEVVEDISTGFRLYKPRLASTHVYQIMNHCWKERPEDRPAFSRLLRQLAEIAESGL

SMILES	effect on	method	concentration	remaining binding
COc1cc(-c2cn(C3CCc4c(F)cccc4N(CC(F)(F)F)C3=O)nn2)ccc1-n1cnc(C)c1 (centres unmarked)	cell-free assay	competition with immobilised ligand	1 µM	100%
CCN1CCN(Cc2ccc(C(=O)Nc3ccc(C)c(Oc4ccc5c(c4)CC(=O)N5)c3)cc2C(F)(F)F)CC1	binding	competition with immobilised ligand	1 µM	72%
CC1CCCN1c1nccc(-c2cnn3ncccc23)n1 (centres unmarked)	binding		1 µM	100%
CC(=O)C1=C(C)N(c2cccc(C(F)(F)F)c2)C(=O)N[C@@H]1c1ccc(C#N)nc1	cell-free assay	competition with immobilised ligand	1 µM	90.4%
Nc1ncc2c(n1)-c1c([nH]c3ccc(C#CC4CC4)cc13)CCCC2	binding	competition with immobilised ligand	1 µM	92%
FC(F)(F)Oc1cccc(-c2cnc3ccc(-c4ccncc4)nn23)c1	cell-free assay	competition with immobilised ligand	5 µM	84%
O=C(NCCCN1CCOCC1)c1ccc(Nc2ncc(Cl)c(-c3ccc(Cl)s3)n2)cc1	binding	competition with immobilised ligand	1 µM	40%
CCC(=N\O)/C(C)=C/c1ccc(F)cc1	cell-free assay	competition with immobilised ligand	1 µM	90%
O=C(c1ccc(Nc2ncc(Cl)c(-c3cc4ccccc4s3)n2)cc1)N1CCC(N2CCCC2)CC1	binding	competition with immobilised ligand	1 µM	50%
O=C(Nc1cccnn1)N1CC(C/C=C/c2cncc(Oc3ccc(C(F)(F)F)cn3)n2)C1	cell-free assay	competition with immobilised ligand	1 µM	100%
CN(C)c1ncc(F)c(-c2cnn3ncccc23)n1	binding		1 µM	100%
CCC(=O)N[C@@H]1CC[C@H](C(=O)N(C)c2ccc(-c3nc4ccccc4o3)cc2)C1	cell-free assay	competition with immobilised ligand	1 µM	100%
N[C@H]1CCN(c2nccc(-c3cnn4ncccc34)n2)C1	binding		1 µM	100%
O=C(c1ccc(Nc2ncc(Cl)c(-c3ccc(Cl)s3)n2)cc1)N1CCC(N2CCCC2)CC1	binding	competition with immobilised ligand	1 µM	29%
F[C@@H]1CCN(c2nccc(-c3cnn4ncccc34)n2)C1	binding		1 µM	100%
COc1cnc(Nc2cccc(S(N)(=O)=O)c2)nc1N1CCN(c2ccccc2)C(=O)C1	binding	competition with immobilised ligand	1 µM	100%
C[C@H]1CCN(c2nccc(-c3cnn4ncccc34)n2)C1	binding		1 µM	93%
O=C(Nc1c[nH]nc1C(=O)NC1CCNCC1)c1cc(F)cc(F)c1	binding	competition with immobilised ligand	1 µM	100%
CN1CCN(c2cnc3c(C4CCN(C(=O)c5ccc(OC(F)(F)F)cc5N)CC4)ncnc3c2)CC1	cell-free assay	competition with immobilised ligand	1 µM	100%
CN(C)c1nccc(-c2cnn3ncccc23)n1	binding		1 µM	100%
